Laboratory results as given in ChEMBL document CHEMBL4622866, “Synthesis, biochemical evaluation, and molecular modeling of organophosphate-coumarin hybrids as potent and selective butyrylcholinesterase inhibitors” (Bioorg Med Chem Lett, 2020).
Activity calls are given as the source filed them. The calls are words filed in the database; no cut-off is given here.

Columns and labels:
[1] = target: Cholinesterase (Equus caballus) (UniProt P81908); assay: Inhibition of equine BChE at 34 uM using butyrylthiocholine as substrate measured after 15 sec by Ellman's method relative to control
Procedure, shortened: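 Single-concentration Ellman screen (120 μL scale) at 34 μM inhibitor with 2% MeOH (v/v) vehicle. Activity read after 15 s of enzyme exposure, in triplicate, reported as mean. Expressed relative to a vehicle-only control reaction.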

[2] = target: Cholinesterase (Equus caballus, UniProt P81908); assay: Inhibition of equine BChE using butyrylthiocholine as substrate measured after 15 sec by Ellman's method
Procedure, shortened: (§1)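 Ellman assay scaled to 120 μL reactions, with no enzyme–inhibitor pre-incubation. Activity read after 15 s of enzyme exposure. Inhibitor stocks were made in methanol and diluted into buffer; some values were determined in 2% DMSO. IC50 values are reported as mean with standard deviation.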

[3] = target: Cholinesterase (Equus caballus) (UniProt P81908); assay: Time dependent inhibition of equine BChE
[4] = target: T1, Acetylcholinesterase (Electrophorus electricus, UniProt O42275); assay: Time dependent inhibition of electric eel AChE
[5] = target: Cholinesterase (Equus caballus) (UniProt P81908); assay: Binding affinity to equine BChE assessed as observed rate constant
[6] = target: T1, Acetylcholinesterase; assay: Inhibition of electric eel AChE using acetylthiocholine as substrate measured after 15 sec by Ellman's method; procedure, shortened: as §1
[7] = Selectivity index, ratio of IC50 for electric eel AChE using acetylthiocholine as substrate measured after 15 sec by Ellman's method to IC50 for equine BChE using butyrylthiocholine as substrate measured after 15 sec by Ellman's method

Sequence of Cholinesterase (Equus caballus) (P81908 whole entry): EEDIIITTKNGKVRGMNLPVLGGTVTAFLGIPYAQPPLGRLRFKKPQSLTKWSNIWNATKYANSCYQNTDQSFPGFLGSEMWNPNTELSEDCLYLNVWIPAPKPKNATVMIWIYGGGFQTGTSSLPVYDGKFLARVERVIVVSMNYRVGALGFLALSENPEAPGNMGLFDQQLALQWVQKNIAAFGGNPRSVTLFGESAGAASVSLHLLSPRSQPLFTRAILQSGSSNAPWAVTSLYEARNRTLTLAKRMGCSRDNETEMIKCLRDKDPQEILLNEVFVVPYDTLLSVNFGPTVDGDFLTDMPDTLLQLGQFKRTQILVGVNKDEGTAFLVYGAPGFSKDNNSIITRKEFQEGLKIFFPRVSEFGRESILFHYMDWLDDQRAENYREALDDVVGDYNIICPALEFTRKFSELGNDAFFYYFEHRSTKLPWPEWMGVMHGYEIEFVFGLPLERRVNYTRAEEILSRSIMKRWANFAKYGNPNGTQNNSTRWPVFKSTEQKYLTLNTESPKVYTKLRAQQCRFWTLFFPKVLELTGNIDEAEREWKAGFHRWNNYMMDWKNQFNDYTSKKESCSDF
Sequence of Cholinesterase (P81908 whole entry): as above
T1 sequence (O42275 whole entry): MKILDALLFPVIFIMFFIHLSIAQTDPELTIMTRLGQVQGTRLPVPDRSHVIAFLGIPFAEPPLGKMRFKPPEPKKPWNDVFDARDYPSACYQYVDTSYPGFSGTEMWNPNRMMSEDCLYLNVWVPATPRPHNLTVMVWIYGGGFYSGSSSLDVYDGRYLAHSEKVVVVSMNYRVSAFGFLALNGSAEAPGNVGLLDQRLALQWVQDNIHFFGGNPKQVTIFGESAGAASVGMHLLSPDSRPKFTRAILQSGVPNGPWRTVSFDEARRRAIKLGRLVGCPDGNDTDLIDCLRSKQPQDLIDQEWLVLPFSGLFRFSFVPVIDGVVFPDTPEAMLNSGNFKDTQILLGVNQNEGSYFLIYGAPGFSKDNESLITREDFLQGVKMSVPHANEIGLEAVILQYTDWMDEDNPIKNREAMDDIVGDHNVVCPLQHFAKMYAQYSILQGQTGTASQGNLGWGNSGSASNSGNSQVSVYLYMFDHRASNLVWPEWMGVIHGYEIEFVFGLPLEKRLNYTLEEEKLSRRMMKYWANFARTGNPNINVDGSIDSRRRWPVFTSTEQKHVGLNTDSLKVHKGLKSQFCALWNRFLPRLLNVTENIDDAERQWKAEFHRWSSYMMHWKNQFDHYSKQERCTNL

Structure (SMILES) | IC50 [2] [µM] | other results
CC(=O)CC(c1ccccc1)c1c(O)c2ccccc2oc1=O (stereo unspecified) | – | inhibition [1]: 10%
O=c1oc2cccc(O)c2cc1Cc1ccccc1 | > 700 | –
CCOP(=O)(OCC)Oc1c(C(CC(C)=O)c2ccccc2)c(=O)oc2ccccc12 (racemic) | 11.2 | TDI [3]: Active; TDI [4]: Not Active; K [5]: 142000 M⁻¹ s⁻¹
CCS(=O)(=O)Oc1cccc2ccccc12 | 71.5 | –
CCCCOP(=O)(OCCCC)Oc1c(C(CC(C)=O)c2ccccc2)c(=O)oc2ccccc12 (racemic) | 1.52 | TDI [3]: Active; TDI [4]: Not Active
CCOP(=S)(OCC)Oc1ccc(Cc2cc3ccccc3oc2=O)cc1 | 53 | –
O=c1oc2ccccc2cc1Cc1ccc(O)cc1 | 51.2 | –
CCOP(=O)(OCC)Oc1ccc(Cc2cc3ccccc3oc2=O)cc1 | 30.2 | IC50 [6]: 30.2 µM; Ratio IC50 [7]: 3; inhibition [3]: Active
O=c1oc2cccc(O)c2cc1Cc1ccc(O)cc1 | 32 | –
CCOP(=O)(OCC)Oc1cccc2ccccc12 | 54 | –
CCOP(=S)(OCC)Oc1c(C(CC(C)=O)c2ccccc2)c(=O)oc2ccccc12 (racemic) | > 100 | K [5]: 8400 M⁻¹ s⁻¹
CCOP(=O)(OCC)Oc1cccc2oc(=O)c(Cc3ccccc3)cc12 | 0.363 | –
